Series [1] in a line: Plasma clearance in dog at 1 mg/kg, iv or 1 mg/kg, po. It counts as ADME, organism-based, Canis lupus familiaris. In short, it runs like this:
(§1)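 Pharmacokinetics in rat, dog or rhesus after 1 mg/kg iv and 1 mg/kg po dosing. Plasma clearance (mL/min/kg), half-life (h), volume of distribution (L/kg) and oral bioavailability (%) were derived.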

Series [2] deals with T1, GABA-A receptor; alpha-1/beta-3/gamma-2 (Homo sapiens, UniProt P14867+P18507+P28472).
T1 sequence (P14867 whole entry): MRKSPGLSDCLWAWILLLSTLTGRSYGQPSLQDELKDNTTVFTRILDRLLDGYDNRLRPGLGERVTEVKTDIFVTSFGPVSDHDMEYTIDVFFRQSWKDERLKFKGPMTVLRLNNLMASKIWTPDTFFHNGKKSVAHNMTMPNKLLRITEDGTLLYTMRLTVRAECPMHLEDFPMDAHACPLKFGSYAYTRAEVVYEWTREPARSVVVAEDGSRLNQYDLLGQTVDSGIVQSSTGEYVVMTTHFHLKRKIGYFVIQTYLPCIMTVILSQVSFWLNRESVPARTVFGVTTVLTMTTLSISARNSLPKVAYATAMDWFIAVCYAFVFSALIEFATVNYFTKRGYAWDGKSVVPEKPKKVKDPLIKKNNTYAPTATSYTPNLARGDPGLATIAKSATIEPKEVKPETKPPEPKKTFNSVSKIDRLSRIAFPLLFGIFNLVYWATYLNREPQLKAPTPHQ
T1 sequence (P18507 whole entry): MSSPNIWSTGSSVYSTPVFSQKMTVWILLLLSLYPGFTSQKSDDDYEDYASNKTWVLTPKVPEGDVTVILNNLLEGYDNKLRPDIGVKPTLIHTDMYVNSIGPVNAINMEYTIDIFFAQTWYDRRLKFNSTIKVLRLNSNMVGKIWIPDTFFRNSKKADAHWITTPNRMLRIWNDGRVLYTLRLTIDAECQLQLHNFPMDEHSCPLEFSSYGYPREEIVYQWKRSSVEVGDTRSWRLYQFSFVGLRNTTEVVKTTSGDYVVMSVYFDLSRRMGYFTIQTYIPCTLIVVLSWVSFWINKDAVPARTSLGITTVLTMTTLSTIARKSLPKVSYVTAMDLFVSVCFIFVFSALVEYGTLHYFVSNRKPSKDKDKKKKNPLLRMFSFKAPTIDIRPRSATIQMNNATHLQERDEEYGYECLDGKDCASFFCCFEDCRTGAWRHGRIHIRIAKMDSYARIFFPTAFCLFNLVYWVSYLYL
T1 sequence (P28472 whole entry): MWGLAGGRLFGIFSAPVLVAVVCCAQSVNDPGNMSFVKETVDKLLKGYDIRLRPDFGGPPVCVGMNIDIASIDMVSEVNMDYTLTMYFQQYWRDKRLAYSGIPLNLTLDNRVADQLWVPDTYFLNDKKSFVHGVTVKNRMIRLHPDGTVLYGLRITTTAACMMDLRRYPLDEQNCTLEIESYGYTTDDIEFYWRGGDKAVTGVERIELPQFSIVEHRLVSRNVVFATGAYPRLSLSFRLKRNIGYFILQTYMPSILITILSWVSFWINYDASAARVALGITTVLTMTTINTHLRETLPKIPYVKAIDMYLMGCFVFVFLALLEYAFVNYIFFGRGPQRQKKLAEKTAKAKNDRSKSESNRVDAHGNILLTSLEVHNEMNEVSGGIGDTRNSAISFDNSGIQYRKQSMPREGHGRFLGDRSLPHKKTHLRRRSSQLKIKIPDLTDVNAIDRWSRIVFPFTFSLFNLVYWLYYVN
As to the kind of experiment: Displacement of [3H]Ro 15-1788 from recombinant human GABAA alpha-1 receptor plus beta3gamma2 expressed in L(tk-) cells. It counts as cell-based. In general terms: Displacement assays read how much labelled ligand stays bound in the presence of the test substance.

Series [3] has as its system Rattus norvegicus. As to the kind of experiment: Activity in rat elevated plus maze assay at 1 mg/kg, po. It counts as functional, organism-based. Also noted: dose 1 mg/kg. In short, it runs like this: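 Rats given test compound orally 30 min before a 5 min elevated plus maze session; vehicle 0.5% methyl cellulose po. Read-out is time on open arms as percentage of total time. n = 18 per group. Significance versus vehicle at p < 0.05.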

The target of series [4] is GABA-A receptor; alpha-3/beta-3/gamma-2 (Homo sapiens) (UniProt P18507+P28472+P34903). The experiment in a line: Efficacy against recombinant human GABAA alpha3 receptor plus beta-3-gamma-2 expressed in L(tk-) cells by whole cell patch clamp method relative to chlordiazepoxide. It counts as functional, cell-based. In outline:
(§2)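 Whole-cell patch clamp on L(tk-) cells stably expressing the receptor (alpha plus beta3gamma2). GABA applied at an EC20-equivalent concentration. Modulation of the current measured with increasing test concentrations. Efficacy expressed relative to the maximal chlordiazepoxide response (set at 1.00) or as a percentage.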
For orientation: In patch-clamp work, channel activity is measured electrically.

Series [5] is described as follows: Oral bioavailability in rat at 1 mg/kg, iv or 1 mg/kg, po. It counts as ADME, organism-based. The following applies: in vivo. In outline: as §1
Series [6] can be described thus: Oral bioavailability in rhesus at 1 mg/kg, iv or 1 mg/kg, po. It counts as ADME, organism-based, Macaca mulatta. To be noted: rhesus monkey, in vivo. In short, it runs like this:
as §1

Series [7] is described as follows: Volume of distribution in rhesus at 1 mg/kg, iv or 1 mg/kg, po. It counts as ADME, organism-based, Macaca mulatta. To be noted: rhesus monkey, in vivo, read-out: Vdss. In short, it runs like this:
as §1

For series [8], the target named is GABA-A receptor; alpha-2/beta-3/gamma-2 (Homo sapiens) (UniProt P18507+P28472+P47869). As to the kind of experiment: Efficacy against recombinant human GABAA alpha2 receptor plus beta3gamma2 expressed in L(tk-) cells by whole cell patch clamp method relative to chlordiazepoxide. It counts as functional, cell-based. In short, it runs like this:
(§3)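 Whole-cell patch clamp on L(tk-) cells stably expressing human alpha subunit plus beta3gamma2. GABA applied at an EC20-equivalent concentration. Modulation of that current measured across increasing test-compound concentrations. Efficacy is expressed relative to the maximal response to the full agonist chlordiazepoxide, set at 1.00.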

A short description of series [9]: Half life in rhesus at 1 mg/kg, iv or 1 mg/kg, po. It counts as ADME, organism-based, Macaca mulatta. The following applies: rhesus monkey, in vivo. In outline:
as §1

Series [10] addresses GABA-A receptor; anion channel (Rattus norvegicus) (UniProt O09028+P15431+P18506+P18508+P19969+P20236+P23574+P23576+P28471+P28473+P30191+P62813+P63079+P63138+Q91ZM7+Q9ES14). As to the kind of experiment: Receptor occupancy by displacement of [3H]Ro 15-1788 binding from central Benzodiazepine receptor in rat at 0.3 mg/kg, po. It counts as organism-based. Further details: dose 0.3 mg/kg. In outline: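 Central benzodiazepine receptor occupancy in rat after oral dosing, measured by displacement of [3H]Ro15-1788 binding. Plasma concentration was measured at the dose giving 50% occupancy.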

The nature of series [11]: Volume of distribution in rat at 1 mg/kg, iv or 1 mg/kg, po. It counts as ADME, organism-based. The following applies: in vivo, read-out: Vdss. In short, it runs like this:
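Rat pharmacokinetics after dosing at 1 mg/kg iv and 1 mg/kg po. Plasma clearance in mL/min/kg, half-life in h and volume of distribution in L/kg.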

Series [12] deals with GABA-A receptor; alpha-5/beta-3/gamma-2 (Homo sapiens) (UniProt P18507+P28472+P31644). The experiment in a line: Efficacy against recombinant human GABAA alpha-5 receptor plus beta3gamma2 expressed in L(tk-) cells by whole cell patch clamp method relative to chlordiazepoxide. It counts as functional, cell-based. In short, it runs like this:
as §3

Series [13] has as its target GABA-A receptor; alpha-1/beta-3/gamma-2 (Homo sapiens) (UniProt P14867+P18507+P28472). The experiment in a line: Efficacy against recombinant human GABAA alpha1 receptor plus beta3gamma2 expressed in L(tk-) cells by whole cell patch clamp method relative to chlordiazepoxide. It counts as functional, cell-based. In short, it runs like this: as §2

Active and inactive are the calls of the source. No cut-off for these calls is given here.

By Ki is commonly meant the equilibrium dissociation constant of an inhibitor or competing ligand from its target. The term bioavailability denotes the share of a dose that reaches the circulation, judged against a reference dose that is usually intravenous. By half-life is commonly meant how long it takes for the measured level to halve.

`CC(C)(O)c1cnn2c(-c3ccc(F)c(-c4c(F)cccc4C#N)c3)cnc2n1`: the clearance in series [1] worked out at 4.6 mL/min/kg. Moreover, the inhibition constant (Ki) in [2] was found to be 730 pM. In addition, the outcome in series [3] was Active. For the same molecule, the Efficacy came out at 50% in series [4], 0.38% in series [8], 0.37% in series [12] and 3% in series [13]. Besides, the values for the bioavailability in [5] and in series [6] were 77% and 29%, respectively. Besides, the Vd in series [7] and in series [11] was 2.1 L/kg throughout. In series [9], this molecule showed a half-life of 4.9 h. Besides, the Activity in series [10] came to 50%.

The values above are taken from ChEMBL document CHEMBL1149444, “Discovery of imidazo[1,2-b][1,2,4]triazines as GABA(A) alpha2/3 subtype selective agonists for the treatment of anxiety” (J Med Chem, 2006).
